Compound activity from PubChem BioAssay.
NR2E3 ag-1 = inhibitors of NR2E3-RetCOR corepressor binding, primary screen, NR2E3 agonist project, biochemical, TR-FRET, GST-NR2E3, biotin-RetCOR; Photoreceptor-specific nuclear receptor (Homo sapiens), Q9Y5X4; 1536-well; inhibition of corepressor binding, % at 4.78 µM; hit rate 0.12% among 320,000; AID 2300, 2010;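 active = percent inhibition above the cutoff of mean plus 3 SD of all tested compounds, set per screening campaign, cut at about 20% in these data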;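 also: 0% = DMSO wells and 100% = biotin wells as full block of FRET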
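Material – GST-tagged NR2E3 plus biotinylated RetCOR corepressor · Quantity – NR2E3 fusion 1.35 nM · Times – 5 h incubation at 4 °C · Medium – pH 7.5 Tris-based buffer · Technique – TR-FRET, Eu(K)-anti-GST donor, streptavidin-D2 acceptor, ex 340, em 617/671 nm · Benchmarks – high control biotin, low control 0.6% DMSO · Format – 1536-well plates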
ADAM10 inh = human ADAM10 inhibitors, primary screen, biochemical, QFRET, HTS | Disintegrin and metalloproteinase domain-containing protein 10 (Homo sapiens), O14672 | recombinant ADAM10, EDANS/DABCYL FRET peptide cleavage, 3 h | inhibition, % at 7 µM | hit rate 0.62% among 370,000;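 active = inhibition above a per-campaign cutoff equal to the mean of compounds falling between control-based bounds plus 3 SD, cut at about 20% in these data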;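 also: 0% = DMSO wells while the 100% control is not disclosed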
Target sequence (O14672 214-748 limits assumed): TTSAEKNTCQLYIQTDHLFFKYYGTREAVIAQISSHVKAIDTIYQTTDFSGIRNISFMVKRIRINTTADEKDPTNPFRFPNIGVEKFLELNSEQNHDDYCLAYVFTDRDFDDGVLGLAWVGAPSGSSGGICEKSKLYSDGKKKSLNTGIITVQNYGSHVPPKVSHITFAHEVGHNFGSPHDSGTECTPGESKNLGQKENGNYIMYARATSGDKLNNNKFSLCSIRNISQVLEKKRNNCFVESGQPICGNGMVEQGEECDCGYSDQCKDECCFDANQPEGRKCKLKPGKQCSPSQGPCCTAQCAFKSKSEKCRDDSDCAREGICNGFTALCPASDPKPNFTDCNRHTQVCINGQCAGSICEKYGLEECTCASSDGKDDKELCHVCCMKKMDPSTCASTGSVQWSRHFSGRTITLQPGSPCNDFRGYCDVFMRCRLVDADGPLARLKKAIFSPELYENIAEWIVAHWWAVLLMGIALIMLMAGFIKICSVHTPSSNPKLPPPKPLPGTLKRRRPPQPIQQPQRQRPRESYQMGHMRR
JMJD2C inh = inhibitors of GASC-1 histone demethylase, primary screen, biochemical, fluorescence, DELFIA europium. Lysine-specific demethylase 4C (Homo sapiens), Q9H3R0. GST-JMJD2C(1-420) H3K9me3 demethylation. inhibition, % at 2.35 µM. hit rate 0.069% among 330,000;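 active = more than half of a compound's replicate wells show inhibition beyond 50%, single wells judged on their own value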;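 also: signal counts dimethyl H3K9 product captured on neutravidin plate; 0% = median of DMSO wells and 100% = 0.3 times that DMSO median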
NR2E3 ag-2 = NR2E3 agonists in two-hybrid cells, primary screen, cell-based, luminescence, CHO-S, Gal4-NCOR/VP16-NR2E3; Photoreceptor-specific nuclear receptor (Homo sapiens), Q9Y5X4; luciferase; inhibition of corepressor binding, % at 3.98 µM; hit rate 0.35% among 360,000; AID 602229, 2012;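 active = inhibition above the mean of all tested compounds plus 3 SD, cut at about 70% in these data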;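 also: 0% = DMSO with NR2E3 transfected cells and 100% = cells lacking NR2E3 construct; higher means lower luciferase signal from less NR2E3 corepressor binding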
ADAM17 inh = ADAM17 inhibitors, primary screen, biochemical, QFRET. hit rate 0.83% among 370,000. recombinant ADAM17, EDANS/DABCYL FRET peptide cleavage. AID 720648, 2013. inhibition, % at 6.95 µM. Disintegrin and metalloproteinase domain-containing protein 17 (Homo sapiens), P78536;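 active = inhibition above the mean of compounds lying between control limits plus 3 SD, set per campaign, cut at about 8.5% in these data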;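 also: 0% = DMSO-only wells as the low control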
proKLK7 act = proKLK7 zymogen activators, primary screen, biochemical, fluorescence intensity; activation, % at 7 µM; purified proKLK7, EDANS-DABCYL substrate fluorescence; 100% is mature enzyme control, 0% vehicle; Kallikrein-7 (Homo sapiens), P49862; hit rate 0.9% among 370,000;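 active = activation above the mean of all tested compounds plus 3 SD, computed per campaign excluding outliers beyond control limits, cut at about 13% in these data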
NR2E3 ag confirm = NR2E3 agonist confirmation in cells, cell-based, luminescence, CHO-S two-hybrid; shares compounds with NR2E3 ag-2; CHO-S mammalian two-hybrid NR2E3-NCOR, luciferase luminescence; inhibition, % at 3.98 µM; hit rate 51% among 2,300; AID 624378, 2012;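 active = average inhibition above a cutoff equal to the mean inhibition of all tested compounds plus one SD, cut at about 70% in these data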;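 also: 0% = DMSO in NR2E3 cells and 100% = DMSO in cells lacking NR2E3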
VP16 counter = GAL4-VP16 reporter modulators, confirmation, counter-screen for NR2E3 agonist project, cell-based, luminescence, CHO-S, high throughput; hit rate 29% among 2,300; shares compounds with NR2E3 ag-2; inhibition, % at 3.98 µM; CHO-S GAL4-VP16 luciferase reporter;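 active = mean inhibition above a cutoff equal to the average over all tested compounds plus one standard deviation, cut at about 70% in these data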;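 also: luciferase from a UAS reporter driven by GAL4-VP16 transactivation; 0% = DMSO with VP16-transfected cells and 100% = DMSO with cells lacking VP16; higher means less reporter light so more repression of VP16 activity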
* = called active by the depositor; · = no result shown. In the library only some 2.5% were active in any assay of this set; here they are far more common.

SMILES	NR2E3 ag-1	ADAM10 inh	JMJD2C inh	NR2E3 ag-2	ADAM17 inh	proKLK7 act	NR2E3 ag confirm	VP16 counter
COc1ccccc1C(=O)Nc1nc2ccccc2[nH]1	0	-19	-1	82*	-6	0	77*	42
O=C(OCC12CC3CC(CC(C3)C1)C2)c1ccc(NCc2cc(O)ccc2O)cc1	·	7	·	74*	7	0	67	5
CCOC(=O)CC1=C(C(=O)OCC)C(c2cccnc2)C(C#N)=C(N)O1 (stereo unspecified)	-4	-17	-2	-6	-8	0	·	·
Cc1ccc(S(=O)(=O)Nc2cccc3ncccc23)cc1	0	3	2	13	-6	0	·	·
Cc1ccc(S(=O)(=O)N2[C@@H](c3ccc(F)cc3)C(C(=O)O)=CC[C@H]2c2ccc(C(C)C)cc2)cc1	2	4	-4	73*	1	0	30	50
N#CC(c1cccc(Cl)c1)c1ccc2c(C(F)(F)F)cc(C(F)(F)F)nc2n1 (stereo unspecified)	1	1	0	110*	-3	0	99*	91*
COc1cccc(NC(=O)C2CCN(S(=O)(=O)c3ccc4c(c3)CC(C)N4C(C)=O)CC2)c1 (stereo unspecified)	-3	11	-5	-5	-4	0	·	·
Cc1ccc(NC(=O)CCCCCCCCCCC2COCCO2)c(C)c1 (stereo unspecified)	-1	-3	3	-31	-4	1	·	·
COc1ccccc1CNC(=O)Nc1nnc([C@H]2C[C@H](O)[C@@H](CO)O2)s1	·	-6	·	-11	-5	0	·	·
COC(=O)[C@]12C[C@H](CC(=O)NCc3cccc4ccccc34)C(=O)N(Cc3cccc4ccccc34)C1=C[C@H](C(C)C)O[C@@H]2C1CC1	·	13	·	·	7	-1	·	·
Nc1nc2ccc(Cl)cc2cc1C(=O)NCCc1ccc(O)cc1	·	-476	·	·	-110	10	·	·
COC(=O)C[C@@H]1C=C[C@H](NC(=O)Nc2ccc(F)cc2)[C@@H](CO)O1	·	-4	·	·	-4	1	·	·
COc1cccc(N2CCN(c3nc(-c4ccccc4C)cc(=O)[nH]3)CC2)c1	·	9	26	93*	2	1	98*	2
Cc1nc2ccccn2c(=O)c1NC(=O)COc1ccccc1	·	-30	·	-12	-9	0	·	·
CSCc1cc(N(C)c2ccccc2)nc(-c2ccccn2)n1	2	1	-5	109*	4	0	38	19
O=C(CCSc1ccc(Cl)c(Cl)c1)NC12CC3CC(CC(C3)C1)C2	4	11	-1	-55	6	0	·	·
COc1ccc(NS(=O)(=O)c2ccc(C(=O)N3CCC(C)CC3)cc2)cc1	·	-7	11	56	1	1	25	25
CN(c1ccccc1)S(=O)(=O)c1ccc(Cl)c(C(=O)Nc2ccncc2)c1	-2	2	1	76*	6	0	69	56
O=C(NCc1cccnc1)/C(=C\c1ccc(-c2cccc(Cl)c2)o1)S(=O)(=O)c1ccccc1	2	-14	4	91*	-2	-1	63	-24
Cc1cc(-n2c(C)cc(C(=O)CSc3[nH]c(=O)cc(C(F)(F)F)c3C#N)c2C)no1	4	-16	-12	98*	1	2	99*	89*
COc1ccccc1-c1c(C(F)(F)F)oc2cc(OC(=O)c3cccc([N+](=O)[O-])c3C)ccc2c1=O	-1	4	-33	20	-2	0	·	·
Cc1c(C)c2cccnc2c2ncccc12	0	·	1	79*	·	·	39	9
COCCCNC(=O)Cc1c(C)c2c(cc(C)c3c(C(C)(C)C)coc32)oc1=O	0	-432	-18	-16	-171	-12	·	·
NC(=O)COC(=O)CNC(=O)c1sc2ccccc2c1Cl	2	0	6	-27	4	-1	·	·
Cc1cccc(NC(=O)Nc2ccccc2C(=O)N2CCCC2)c1	·	0	·	·	0	0	·	·
SMILES	NR2E3 ag-1	ADAM10 inh	JMJD2C inh	NR2E3 ag-2	ADAM17 inh	proKLK7 act	NR2E3 ag confirm	VP16 counter
COc1ccc2c(c1)OC[C@H]1[C@H]2N2C(=O)CN(Cc3ccc(F)cc3)C(=O)[C@@]2(C)[C@H]1c1ccccc1	-2	18	·	-14	6	-1	·	·
O=C(NCC1CCCO1)c1ccc(-c2cccc(C(F)(F)F)c2)o1 (stereo unspecified)	-1	-17	-2	-31	-2	0	·	·
OC1(c2cccc(C(F)(F)F)c2)CCN(c2ncnc3c2[nH]c2ccc(F)cc23)CC1	·	-84	·	71*	-39	-1	91*	71
O=C(CC[C@H]1O[C@@H](n2cnc3c(NC(=O)c4ccccc4)ncnc32)[C@H](O)[C@@H]1O)NCc1cccc2ccccc12	·	-6	·	11	-4	0	·	·
Cc1nn(-c2ccccc2Cl)c(Cl)c1/C=N/Nc1nc2ccccc2s1	-4	13	-2	52	2	-1	77*	67
Cc1cccc(COC[C@H](Cc2ccccc2)N2CCN(C(=O)c3ccc(C(F)(F)F)cc3)CCC2=O)c1	·	18	·	-30	8	0	·	·
O=C1c2ccccc2S(=O)(=O)N1Cc1cccc(S(=O)(=O)N2CCOCC2)c1	1	-2	28	-26	-4	0	·	·
COc1cccc(CNC(=O)c2cc3c(C)nc4ccccc4c3o2)c1	2	-18	-9	33	0	-1	·	·
Cc1cc(C(=O)CSc2nc3ccccc3[nH]2)c(C)n1CC1CCCO1 (stereo unspecified)	-2	-8	-10	84*	2	1	87*	51
c1csc(-c2nnsc2-c2nc3ccccc3[nH]2)c1	4	-7	-13	-88	-4	-1	·	·
O=C(CSc1nnnn1C1CC2CCC1C2)Nc1ccnc2ccccc12 (stereo unspecified)	1	1	·	98*	-1	0	94*	93*
C=CC[C@@H](Cc1ccc(F)cc1)C(=O)OC[C@@H]1CCCN1C(=O)[C@@H](CC=C)CC(=O)N[C@H](CO)Cc1ccccc1	·	10	1	25	4	-1	·	·
Cc1[nH]ccc(=O)c1OCc1c(Cl)cccc1Cl	1	-4	92	-5	-2	0	·	·
CCC/C(O)=C1\C(=O)CCCC1=NCCc1ccc(OCC)c(OCC)c1	3	2	-11	-21	-4	1	·	·
